PLCg1 inh: inhibitors of human phospholipase C gamma1; P19174; purified PLC-gamma1, fluorogenic substrate, fluorescence; inhibition, % at 12.2 µM; 0.84% of 370,000 active; in the data active = inhibition above about 9.5%
UCH37 DUB inh: blocks the human deubiquitinase UCH37; purified proteasome/UCH37, Ub-AMC cleavage fluorescence; AID 588478; 0.33% of 330,000 active; inhibition, % (test concentration not listed);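 active = mean inhibition over replicate wells above about 20%, limit read from the data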
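Assay system: Proteasome-bound UCH37. Buffer or medium: pH 7.4 Tris-HCl (50 mM) with ovalbumin, ATP-MgCl2, DTT. Incubation: 30 min preincubation with enzyme, 25 min cleavage at room temperature. Measured by: fluorescence, ex 355 nm, em 460 nm. Read-out basis: percent inhibition. Control set: wells without proteasome as full block, compound-free enzyme plus substrate as uninhibited.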
PLCb3 inh: blocks human PLC-beta3 enzyme activity | AID 720704 | 0.18% of 370,000 active | inhibition, % at 12.2 µM | Q01970 | Purified PLC-beta3, fluorogenic substrate, fluorescence
Rpn11 inh: inhibitors of human proteasome Rpn11. O00487. human 26S proteasome, Ub4-pepOG fluorescence polarization; 20S core pre-blocked with epoxomicin. inhibition, % at 20 µM. 0.59% of 360,000 active. AID 588493;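 active = inhibition at 20 µM, scaled to each plate's controls, above about 33%, limit read from the data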
UCH37 confirm: reconfirmed inhibitor of human deubiquitinase UCH37; inhibition, % at 20 µM; shares compounds with UCH37 DUB inh; 27% of 480 active; Proteasome-bound UCH37, Ub-AMC cleavage fluorescence;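 active = average inhibition over replicates above about 50%, so the earlier screening hit is confirmed, limit read from the data; inactive = the rest, counted as false positives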;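 also: based on cleavage rate fitted by regression over a 30 min kinetic read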
Rpn11 confirm: Rpn11 inhibition confirmation, single concentration; inhibition, % at 20 µM; shares compounds with Rpn11 inh; purified human 26S proteasome, Ub4-pepOG fluorescence polarization; proteasome pretreated with epoxomicin; 29% of 1,900 active; in the data active = inhibition above about 40%
MMP-2 counter: blocks human MMP-2, flagging nonselective RPN11 hits. inhibition, % at 20 µM. AID 602330. recombinant MMP-2, FRET peptide cleavage fluorescence. 4% of 1,900 active. shares compounds with Rpn11 inh; in the data active = inhibition above about 40%;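 also: human MMP-2 activated beforehand with APMA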
Thrombin FP: counter-screen for RPN11 inhibitors: inhibition of bovine thrombin; inhibition, % at 20 µM; 13% of 1,900 active; bovine thrombin cleavage of Ub4-pepOG, fluorescence polarization; shares compounds with Rpn11 inh;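 active = mean inhibition at least 40% at 20 µM, or signal 3 deviations below plate average, so some actives read negative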
PLCgamma1 ctr: counter-screen for PLC-beta3 inhibitors: inhibitors of human PLC-gamma1; shares compounds with PLCg1 inh; purified PLC-gamma1, fluorogenic substrate, fluorescence; inhibition, % at 12.3 µM; 3.1% of 3,300 active; AID 743258; in the data active = inhibition above about 9.5%
PLCb3 confirm: confirmation of human PLC-beta3 inhibitors | shares compounds with PLCg1 inh | purified PLC-beta3, fluorogenic substrate fluorescence | inhibition, % at 12.3 µM | 1% of 3,300 active | AID 743261
Of the large screens only hits and unclear results are named; the others gave an inactive call (follow-up assays come after a bar, where shown). In the library only some 1.7% were active in any assay of this set; here they are far more common. Rule as the data show it, unless noted: active = inhibition above about 11%; inactive = the rest.

CCOc1ccccc1-n1c(O)c(C=Nc2ccc(N(CC)CC)cc2)c(=O)[nH]c1=O	Rpn11 inh 56 (no result: UCH37 DUB inh) | Rpn11 confirm 49 | MMP-2 counter inactive | Thrombin FP inactive
CCOc1c(Cl)cc(CNCCc2c[nH]c3ccccc23)cc1OC	none
Cc1ccccc1NC(=NCCCN1CC1)Nc1ccccc1C	Rpn11 inh 92 (no result: UCH37 DUB inh) | Rpn11 confirm 99 | MMP-2 counter inactive | Thrombin FP 52
Cc1ccc(/C=C2\C(=O)NC(=S)N(c3ccccc3F)C2=O)s1	none
COc1cc(C(c2c(C)[nH]n(-c3ccccc3)c2=O)c2c(C)[nH]n(-c3ccccc3)c2=O)cc(OC)c1OC	PLCg1 inh 22, UCH37 DUB inh 53 | UCH37 confirm 94 | PLCgamma1 ctr inactive | PLCb3 confirm inactive
CCN(CC)c1ccc(N=Cc2c(O)n(-c3ccccc3C)c(=O)[nH]c2=O)cc1	Rpn11 inh 63.6
Cc1cccc(CN2CCN(CC(=O)N3CCC4(CC3)OCCO4)C2=O)c1	Rpn11 inh 81 | Rpn11 confirm inactive | MMP-2 counter inactive | Thrombin FP inactive
COc1cc2c(cc1OC)-c1c3c(cc4c1[C@@H](C2)N(C)CC4)OCO3	none
NC(=N[N+](=O)[O-])N1CCN(C(=O)c2ccc(Cl)cc2)CC1	none (no result: PLCg1 inh, PLCb3 inh, Rpn11 inh)
Cn1cc([C@@H]2C[C@H]3CN(Cc4cccc(Cl)c4)C(=O)[C@]34CCCN24)c2ccccc21	Rpn11 inh 55 | Rpn11 confirm 53 | MMP-2 counter inactive | Thrombin FP 65
COc1cccc(N2C(=O)/C(=C/c3ccc(C)o3)C(=O)NC2=S)c1	none (not shown: Rpn11 inh)
Cc1c(C=NO)c2ccccc2n1C	none (no result: PLCg1 inh, PLCb3 inh, Rpn11 inh)
Nc1ccc(N=Nc2ccccc2)cc1	none
COc1cc(C=NNC(=O)Cn2c([N+](=O)[O-])cnc2C)ccc1OC(=O)N(C)C	none (no result: PLCg1 inh, PLCb3 inh, Rpn11 inh)
COc1cc(C=NNC(=O)CN2CC(c3ccccc3)CC2=O)ccc1OC(=O)N(C)C (stereo not given)	none (no result: PLCg1 inh, PLCb3 inh, Rpn11 inh)
COc1ccc(CN2C(=O)NC(=O)/C(=C/c3ccc([N+](=O)[O-])s3)C2=O)cc1	Rpn11 inh 50.8 (no result: UCH37 DUB inh)
COC(=O)C1=C(c2ccc(OCc3ccccc3)c(F)c2)C[C@@H]2CC[C@H]1N2C	PLCg1 inh 12.6 (no result: UCH37 DUB inh)
C#C[C@@]1(O)CCC2C3CCC4=CC(=NOCC(=O)NC(C(=O)O)C(C)O)CC[C@]4(C)C3CC[C@@]21C (stereo not given in full)	none (no result: PLCg1 inh, PLCb3 inh, Rpn11 inh)
CCOc1cc(CNCCc2c[nH]c3ccccc23)cc(Cl)c1OCC	PLCg1 inh 11.9, PLCb3 inh 11.8
CC(C)N1C(=O)/C(=C/C=C/c2ccco2)C(=O)N(Cc2ccco2)C1=O	Rpn11 inh 98 | Rpn11 confirm 49 | MMP-2 counter inactive | Thrombin FP 41
COC(=O)C1C2c3ccccc3OC1(C)N=c1sc(=Cc3cnn(C)c3)c(=O)n12 (stereo not given)	none (no result: PLCg1 inh, PLCb3 inh, Rpn11 inh)
Cc1cc(/C=C2/C(=O)NC(=O)N(c3ccc(Br)cc3)C2=O)c(C)n1C	Rpn11 inh 52 | Rpn11 confirm inactive | MMP-2 counter inactive | Thrombin FP inactive
CCn1c(O)c(C(=O)CC2NCCc3ccccc32)c(=O)n(CC)c1=S (stereo not given)	Rpn11 inh 109.8 (no result: PLCg1 inh, PLCb3 inh)
COc1ccc(C(=O)ON=C(C(N)=O)P(=O)(OC(C)C)OC(C)C)cc1	none (no result: PLCg1 inh, PLCb3 inh, Rpn11 inh)
COC(=O)C1=C(c2cc3ccccc3o2)C[C@@H]2CC[C@H]1N2C(=O)NCCO	UCH37 DUB inh 26.9
O=C(Cn1ncc2c3ccccc3n(Cc3cccc(Cl)c3)c2c1=O)N1CCC2(CC1)OCCO2	none
CCn1nc(/C=C/c2ccccc2)nc2c(=O)n(C)c(=O)nc1-2	PLCg1 inh 43, UCH37 DUB inh 96 | UCH37 confirm 100
CC1CCCC=CC2CC(O)CC2C(O)C=CC(=O)O1 (stereo not given)	none (no result: PLCg1 inh, PLCb3 inh, Rpn11 inh)
COc1ccc2c3c([nH]c2c1)C(C)=NCC3	Rpn11 inh 65 | Rpn11 confirm inactive | MMP-2 counter inactive | Thrombin FP inactive
Cc1cc(O)c2c(c1)C(=O)C13C(=C2O)C(=O)[C@H]2[C@@H](O)[C@@H]1[C@H]1[C@H](O)[C@@H]3C(=O)C3=C(O)c4c(O)cc(C)cc4C(=O)C312 (stereo not given in full)	UCH37 DUB inh 28.3 (no result: PLCg1 inh, PLCb3 inh)
CCCC(C)n1[nH]c(=O)c2c1NC(=O)CSC2c1ccc(OC)cc1 (stereo not given)	UCH37 DUB inh 20.4
COc1cc(C(=O)NN=CC23CC[C@@H](O)CC2(O)CC[C@@H]2[C@@H]3CCC3(C)C(C4=CC(=O)OC4)CCC23O)ccc1O (stereo not given in full)	none (no result: PLCg1 inh, PLCb3 inh, Rpn11 inh)
CCOC(=O)c1c(-n2c(C)cc(C=C3C(=O)NC(=S)NC3=O)c2C)sc2c1CCCC2	Rpn11 inh 43 (no result: PLCg1 inh, PLCb3 inh) | Rpn11 confirm inactive | MMP-2 counter inactive | Thrombin FP inactive
NC(=N[N+](=O)[O-])N1CCN(C(=O)c2ccccn2)CC1	none (no result: PLCg1 inh, PLCb3 inh, Rpn11 inh)
C=CCN1C(=O)/C(=C/c2ccc(N3CCOCC3)o2)C(=O)NC1=S	none (not shown: Rpn11 inh)
O=C1NC(=O)N(c2ccccc2)C(=O)/C1=C/c1ccc(Sc2ccccc2)o1	none (no result: PLCg1 inh, PLCb3 inh)
C=CCn1c(O)c(/C=C/C=Nc2ccccc2)c(=O)[nH]c1=O	Rpn11 inh 88 | Rpn11 confirm 98 | MMP-2 counter inactive | Thrombin FP inactive
CC1=C[C@@H](C)CC=C[C@H]2[C@@H]3O[C@]3(C)[C@@H](C)[C@H]3[C@H](Cc4c[nH]c5ccccc45)NC(=O)[C@]32C(=O)C=CC(=O)[C@@H]1O	none (no result: PLCg1 inh, PLCb3 inh, Rpn11 inh)
Cc1cc(C=C2C(=O)N(C)C(=S)N(C)C2=O)c(C)n1-c1ccncc1	Rpn11 inh 42 | Rpn11 confirm inactive | MMP-2 counter inactive | Thrombin FP inactive
CC12CN3CCN(CC(C3)C1=NNC(N)=O)C2	none (no result: PLCg1 inh, PLCb3 inh, Rpn11 inh)
Cc1ccnc(-n2c(C)cc(C=C3C(=O)N(C)C(=S)N(C)C3=O)c2C)c1	Rpn11 inh 47 | Rpn11 confirm inactive | MMP-2 counter inactive | Thrombin FP inactive
COc1ccc(/C=C2\C(=NO)C3CCN2CC3)cc1	none (no result: PLCg1 inh, PLCb3 inh, Rpn11 inh)
CN(CN=C(N)N[N+](=O)[O-])S(=O)(=O)c1ccccc1	none (no result: PLCg1 inh, PLCb3 inh, Rpn11 inh)
CCCC(=NO)c1c[nH]c2ccccc12	none (no result: PLCg1 inh, PLCb3 inh, Rpn11 inh)
COc1ccc(/C=C2/C(=O)N(Cc3ccco3)C(=O)N(C(C)C)C2=O)cc1	Rpn11 inh 171.4

Assay outcomes: PubChem BioAssay, several laboratories
